For 14 compounds, inhibition results are on record in ChEMBL document CHEMBL3045436, “Synthesis and antiviral activities of antofine analogues with different C-6 substituent groups” (2013).

Holding throughout (assay type): functional
The subject of assay [1] is Tobacco mosaic virus. Description: Antiviral activity against Tobacco mosaic virus (TMV) in tobacco plant leaf assessed as curative effect at 100 ug/ml after 3 to 4 days. A digest of the protocol: (§1)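 Whole plants of N. tabacum var. Xanthi nc at the same leaf age. Whole leaves dip-inoculated with TMV (6.0 × 10−3 mg/mL), then washed with water and dried. Compound smeared on the left half-leaf, solvent on the right as control. Local lesions counted 3−4 days after inoculation, three replicates. Inhibition % calculated from mean lesion numbers versus control.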

Assay [2] relates to Tobacco mosaic virus. As to the kind of experiment: Antiviral activity against Tobacco mosaic virus (TMV) in tobacco plant leaf assessed as curative effect at 500 ug/ml after 3 to 4 days. Summed up: as §1
In assay [3] the test system is Tobacco mosaic virus. As to the kind of experiment: Antiviral activity against Tobacco mosaic virus (TMV) in tobacco plant leaf assessed as inactivation effect at 100 ug/ml after 3 to 4 days. Summed up: (§2)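 TMV mixed with an equal volume of compound solution for 30 min. The mixture was inoculated on the left half of N. tabacum var. Xanthi nc leaves, and virus mixed with solvent on the right half as control. Local lesions recorded 3−4 days after inoculation, three replicates. Inhibition % calculated from mean lesion numbers versus control.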

For assay [4], the system named is Tobacco mosaic virus. As to the kind of experiment: Antiviral activity against Tobacco mosaic virus (TMV) in tobacco plant leaf assessed as inactivation effect at 500 ug/ml after 3 to 4 days. Summed up: as §2
Assay [5] deals with Tobacco mosaic virus. Description: Antiviral activity against Tobacco mosaic virus (TMV) in tobacco plant leaf assessed as protection effect at 500 ug/ml after 3 to 4 days. A digest of the protocol:
(§3)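 Compound smeared on the left half of growing N. tabacum var. Xanthi nc leaves of the same age, solvent on the right half as control. Leaves inoculated with TMV 12 h later. Local lesions counted 3−4 days after inoculation, three replicates. Inhibition % = (control − treated mean lesions)/control × 100.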

For assay [6], the system named is Tobacco mosaic virus. As to the kind of experiment: Antiviral activity against Tobacco mosaic virus (TMV) in tobacco plant leaf assessed as protection effect at 100 ug/ml after 3 to 4 days. A digest of the protocol:
as §3

For assay [7], the system named is Tobacco mosaic virus. As to the kind of experiment: Antiviral activity against Tobacco mosaic virus (TMV) in tobacco leaf juice at 100 ug/ml after 72 hr by half-leaf method. A digest of the protocol: (§4)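 Detached leaf (half-leaf) assay in Nicotiana tabacum var. Xanthi nc, 5−6 growth stage. Whole leaf inoculated with TMV (5.88 × 10−2 μg/mL) by juice-leaf rubbing, then cut in half along the main vein. One half soaked 20 min in compound solution, the other in double-distilled water. Halves cultured 72 h at 25 °C. At least three replicates. Inhibition % = (control − treated mean local lesions)/control × 100.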

In assay [8] the test system is Tobacco mosaic virus. As to the kind of experiment: Antiviral activity against Tobacco mosaic virus (TMV) in tobacco leaf juice at 500 ug/ml after 72 hr by half-leaf method. A digest of the protocol: as §4

`COc1cc2c3c(c4ccc(OC(C)=O)cc4c2cc1OC)CN1CCC[C@H]1C3`: the inhibition at 100 µg/mL in assay [1] is 22.4%; in assay [3] it was 19.3%; in assay [6], 16.2%; in assay [7], 30.6%. Besides, the inhibition at 500 µg/mL in assay [2] worked out at 59.4%; in assay [4], 58.5%; in assay [5], 54.2%; in assay [8] it was 68.7%.
For the compound `C#CCOc1ccc2c3c(c4cc(OC)c(OC)cc4c2c1)C[C@@H]1CCCN1C3`, the inhibition at 100 µg/mL in assay [1] turned out to be 45.5%; in assay [3] it was 42.4%; in assay [6] it was 40.9%; in assay [7], 48.6%. For the same compound, the inhibition at 500 µg/mL in assay [2] stood at 74.9%; in assay [4], 70%; in assay [5], 71.6%; in assay [8], 75%.
`COc1cc2c3c(c4ccc(OCC#N)cc4c2cc1OC)CN1CCC[C@H]1C3`: the inhibition at 100 µg/mL in assay [1] amounted to 30.4%; in assay [3], 27.9%; in assay [6], 26.3%; in assay [7], 31.5%. The inhibition at 500 µg/mL in assay [2] came to 57.8%; in assay [4], 58.2%; in assay [5], 54.3%; in assay [8] it was 60%.
In the case of `COc1ccc2c3c(c4cc(OC)c(OC)cc4c2c1)C[C@H]1CCCN1C3` [(-)-ANTOFINE], the inhibition at 100 µg/mL in assay [1] came to 33.4%; in assay [3] it was 29.4%; in assay [6] it was 32.3%; in assay [7] it was 30.4%. Also, the inhibition at 500 µg/mL was 62.5% in assay [2], 58% in assay [4], 55.7% in assay [5] and 65.8% in assay [8].
Turning to `CCOc1ccc2c3c(c4cc(OC)c(OC)cc4c2c1)C[C@@H]1CCCN1C3`, the inhibition at 100 µg/mL stood at 24.3% in assay [1], 23% in assay [3], 28.5% in assay [6] and 25.6% in assay [7]. The inhibition at 500 µg/mL came out at 51.1% in assay [2], 53.2% in assay [4], 48% in assay [5] and 56.2% in assay [8].
For the compound `COc1ccc2c3c(c4cc(OC)c(OC)cc4c2c1)C[C@@H]1CCCN1C3` [HYPOESTESTATIN 1], the inhibition at 100 µg/mL in assay [1] was 28.4%; in assay [3], 26.7%; in assay [6], 37.2%; in assay [7] it was 30.5%. In addition, the inhibition at 500 µg/mL in assay [2] was 56.4%; in assay [4], 55.5%; in assay [5], 51.1%; in assay [8], 60.2%.
As for `COc1cc2c3c(c4ccc(OCCO)cc4c2cc1OC)CN1CCC[C@@H]1C3`, the inhibition at 100 µg/mL in assay [1] amounted to 42.8%; in assay [3] it was 40.9%; in assay [6], 39.5%; in assay [7], 47.5%. Moreover, the inhibition at 500 µg/mL in assay [2] is 74.2%; in assay [4], 70.4%; in assay [5] it was 71.6%; in assay [8], 78.2%.
Turning to `COc1cc2c3c(c4ccc(OCCO)cc4c2cc1OC)CN1CCC[C@H]1C3`, the inhibition at 100 µg/mL in assay [1] is 18.6%; in assay [3], 12%; in assay [6] it was 10.5%; in assay [7], 10%. Moreover, the inhibition at 500 µg/mL worked out at 44% in assay [2], 40.5% in assay [4], 42.3% in assay [5] and 43.9% in assay [8].
On to `CNCC(=O)N[C@@H](CO)C(=O)N[C@H]1[C@H](O)[C@@H](O)[C@H](n2ccc(N)nc2=O)O[C@@H]1C(N)=O` [NINGNANMYCIN], for which the inhibition at 100 µg/mL in assay [1] was found to be 23.1%; in assay [3] it was 25%; in assay [6], 38.4%; in assay [7], 26.8%. Besides, the inhibition at 500 µg/mL was 58.7% in assay [2], 54.2% in assay [4], 57.9% in assay [5] and 69.3% in assay [8].
With `CCOc1ccc2c3c(c4cc(OC)c(OC)cc4c2c1)C[C@H]1CCCN1C3`, the inhibition at 100 µg/mL was found to be 27.2% in assay [1], 28.5% in assay [3], 10.4% in assay [6] and 32.5% in assay [7]. Further, the inhibition at 500 µg/mL came out at 49.7% in assay [2], 43.7% in assay [4], 40.2% in assay [5] and 50% in assay [8].
For the compound `COc1cc2c3c(c4ccc(OCC#N)cc4c2cc1OC)CN1CCC[C@@H]1C3`, the inhibition at 100 µg/mL worked out at 44.1% in assay [1], 38.7% in assay [3], 42.3% in assay [6] and 40% in assay [7]. The inhibition at 500 µg/mL was 75.1% in assay [2], 72.3% in assay [4], 74.5% in assay [5] and 79.3% in assay [8].
With `COc1cc2c3c(c4ccc(O)cc4c2cc1OC)CN1CCC[C@H]1C3`, the inhibition at 100 µg/mL in assay [1] is 23.2%; in assay [3], 17.8%; in assay [6] it was 19.5%; in assay [7], 21.3%. For the same compound, the inhibition at 500 µg/mL in assay [2] came out at 49.6%; in assay [4] it was 46.2%; in assay [5] it was 43.2%; in assay [8] it was 52.2%.
Regarding `C#CCOc1ccc2c3c(c4cc(OC)c(OC)cc4c2c1)C[C@H]1CCCN1C3`, the inhibition at 100 µg/mL in assay [1] worked out at 36.1%; in assay [3], 38.9%; in assay [6], 39.7%; in assay [7], 43.7%. The inhibition at 500 µg/mL stood at 59.3% in assay [2], 52.8% in assay [4], 58.6% in assay [5] and 61.2% in assay [8].
With `COc1cc2c3c(c4ccc(O)cc4c2cc1OC)CN1CCC[C@@H]1C3`, the inhibition at 100 µg/mL in assay [1] turned out to be 42%; in assay [3], 33.5%; in assay [6] it was 35.4%; in assay [7], 40%. Also, the inhibition at 500 µg/mL in assay [2] amounted to 72.4%; in assay [4], 65.3%; in assay [5], 60.4%; in assay [8], 70.5%.
